# Tested on: Fibroblast
# Assay: Multiplex assay against human fibroblast
# Assay type: toxicity, cell-based
# Procedure, shortened: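 Live cells were stained at seeding with Hoechst33342, BioTracker Green Microtubule Cytoskeleton Dye, MitoTracker Red and Annexin V Alexa Fluor 680, then imaged on a CQ1 microscope at 37°C and 5% CO2 after compound addition. CellPathfinder machine-learning gating split cells into Hoechst high-intensity objects or normal cells. Normal cells were split into healthy, pyknosed or fragmented nuclei, and pyknosed cells into mitotic or apoptotic. Tubulin, mitochondrial-mass and membrane-permeability phenotypes are per cents of healthy-nucleus cells.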
# [1] = 12 h, 1 µM, compound concentration 1 uM, replicate 1
# [2] = 12 h, 1 µM, compound concentration 1 uM, replicate 2
# [3] = 12 h, 10 µM, compound concentration 10 uM, replicate 1
# [4] = 12 h, 10 µM, compound concentration 10 uM, replicate 2
# [5] = 24 h, 1 µM, compound concentration 1 uM, replicate 1
# [6] = 24 h, 1 µM, compound concentration 1 uM, replicate 2
# [7] = 24 h, 10 µM, compound concentration 10 uM, replicate 1
# [8] = 24 h, 10 µM, compound concentration 10 uM, replicate 2
# [9] = 48 h, 1 µM, compound concentration 1 uM, replicate 1
# [10] = 48 h, 1 µM, compound concentration 1 uM, replicate 2
# [11] = 48 h, 10 µM, compound concentration 10 uM, replicate 1
# [12] = 48 h, 10 µM, compound concentration 10 uM, replicate 2
smiles,measurement,setting,value
CC[C@@H](C)Nc1nc(C)nc2c(-c3ccc(OC)nc3C)c(C)nn12 [PEXACERFONT],Population Apoptotic (%),[1],40%
same,Population Fragmented Nuclei (%),[1],12%
same,Population Healthy Nuclei (%),[1],66%
same,Population Hoechst High Intensity Objects (%),[1],1%
same,Population Membrane Permeable-Phenotype (%),[1],2%
same,Population Mitochondria Different-Phenotype (%),[1],4%
same,Population Mitotic Cells (%),[1],60%
same,Population Normal (%),[1],98%
same,Population Pyknosed Nuclei (%),[1],20%
same,Population Tubulin-Different-Phenotype (%),[1],35%
same,Total Cell Count,[1],147
same,Population Apoptotic (%),[2],25%
same,Population Fragmented Nuclei (%),[2],32%
same,Population Healthy Nuclei (%),[2],44%
same,Population Hoechst High Intensity Objects (%),[2],2%
same,Population Membrane Permeable-Phenotype (%),[2],15%
same,Population Mitotic Cells (%),[2],75%
same,Population Normal (%),[2],97%
same,Population Pyknosed Nuclei (%),[2],24%
same,Population Tubulin-Different-Phenotype (%),[2],65%
same,Total Cell Count,[2],103
same,Population Apoptotic (%),[3],43%
same,Population Fragmented Nuclei (%),[3],15%
same,Population Healthy Nuclei (%),[3],55%
same,Population Hoechst High Intensity Objects (%),[3],2%
same,Population Membrane Permeable-Phenotype (%),[3],0%
same,Population Mitochondria Different-Phenotype (%),[3],19%
same,Population Mitotic Cells (%),[3],56%
same,Population Normal (%),[3],97%
same,Population Pyknosed Nuclei (%),[3],29%
same,Population Tubulin-Different-Phenotype (%),[3],62%
same,Total Cell Count,[3],143
same,Population Apoptotic (%),[4],38%
same,Population Fragmented Nuclei (%),[4],21%
same,Population Healthy Nuclei (%),[4],40%
same,Population Hoechst High Intensity Objects (%),[4],8%
same,Population Membrane Permeable-Phenotype (%),[4],7%
same,Population Mitochondria Different-Phenotype (%),[4],9%
same,Population Mitotic Cells (%),[4],61%
same,Population Normal (%),[4],91%
same,Population Pyknosed Nuclei (%),[4],38%
same,Population Tubulin-Different-Phenotype (%),[4],68%
same,Total Cell Count,[4],147
same,Population Apoptotic (%),[5],52%
same,Population Fragmented Nuclei (%),[5],16%
same,Population Healthy Nuclei (%),[5],70%
same,Population Hoechst High Intensity Objects (%),[5],1%
same,Population Membrane Permeable-Phenotype (%),[5],0%
same,Population Mitochondria Different-Phenotype (%),[5],3%
same,Population Mitotic Cells (%),[5],47%
same,Population Normal (%),[5],98%
same,Population Pyknosed Nuclei (%),[5],13%
same,Population Tubulin-Different-Phenotype (%),[5],38%
same,Total Cell Count,[5],157
same,Population Apoptotic (%),[6],47%
same,Population Fragmented Nuclei (%),[6],35%
same,Population Healthy Nuclei (%),[6],42%
same,Population Hoechst High Intensity Objects (%),[6],3%
same,Population Membrane Permeable-Phenotype (%),[6],20%
same,Population Mitochondria Different-Phenotype (%),[6],2%
same,Population Mitotic Cells (%),[6],52%
same,Population Normal (%),[6],96%
same,Population Pyknosed Nuclei (%),[6],22%
same,Population Tubulin-Different-Phenotype (%),[6],61%
same,Total Cell Count,[6],108
same,Population Apoptotic (%),[7],37%
same,Population Fragmented Nuclei (%),[7],16%
same,Population Healthy Nuclei (%),[7],56%
same,Population Hoechst High Intensity Objects (%),[7],1%
same,Population Membrane Permeable-Phenotype (%),[7],2%
same,Population Mitochondria Different-Phenotype (%),[7],10%
same,Population Mitotic Cells (%),[7],62%
same,Population Normal (%),[7],98%
same,Population Pyknosed Nuclei (%),[7],27%
same,Population Tubulin-Different-Phenotype (%),[7],68%
same,Total Cell Count,[7],139
same,Population Apoptotic (%),[8],38%
same,Population Fragmented Nuclei (%),[8],18%
same,Population Healthy Nuclei (%),[8],47%
same,Population Hoechst High Intensity Objects (%),[8],7%
same,Population Membrane Permeable-Phenotype (%),[8],20%
same,Population Mitochondria Different-Phenotype (%),[8],6%
same,Population Mitotic Cells (%),[8],61%
same,Population Normal (%),[8],92%
same,Population Pyknosed Nuclei (%),[8],33%
same,Population Tubulin-Different-Phenotype (%),[8],76%
same,Total Cell Count,[8],143
same,Population Apoptotic (%),[9],54%
same,Population Fragmented Nuclei (%),[9],15%
same,Population Healthy Nuclei (%),[9],69%
same,Population Hoechst High Intensity Objects (%),[9],8%
same,Population Membrane Permeable-Phenotype (%),[9],1%
same,Population Mitochondria Different-Phenotype (%),[9],0%
same,Population Mitotic Cells (%),[9],45%
same,Population Normal (%),[9],91%
same,Population Pyknosed Nuclei (%),[9],15%
same,Population Tubulin-Different-Phenotype (%),[9],30%
same,Total Cell Count,[9],160
same,Population Apoptotic (%),[10],25%
same,Population Fragmented Nuclei (%),[10],40%
same,Population Healthy Nuclei (%),[10],45%
same,Population Hoechst High Intensity Objects (%),[10],1%
same,Population Membrane Permeable-Phenotype (%),[10],26%
same,Population Mitochondria Different-Phenotype (%),[10],4%
same,Population Mitotic Cells (%),[10],75%
same,Population Normal (%),[10],98%
same,Population Pyknosed Nuclei (%),[10],14%
same,Population Tubulin-Different-Phenotype (%),[10],52%
same,Total Cell Count,[10],113
same,Population Apoptotic (%),[11],87%
same,Population Fragmented Nuclei (%),[11],23%
same,Population Healthy Nuclei (%),[11],53%
same,Population Hoechst High Intensity Objects (%),[11],3%
same,Population Membrane Permeable-Phenotype (%),[11],0%
same,Population Mitochondria Different-Phenotype (%),[11],14%
same,Population Mitotic Cells (%),[11],12%
same,Population Normal (%),[11],96%
same,Population Pyknosed Nuclei (%),[11],22%
same,Population Tubulin-Different-Phenotype (%),[11],62%
same,Total Cell Count,[11],144
same,Population Apoptotic (%),[12],52%
same,Population Fragmented Nuclei (%),[12],32%
same,Population Healthy Nuclei (%),[12],50%
same,Population Hoechst High Intensity Objects (%),[12],4%
same,Population Membrane Permeable-Phenotype (%),[12],12%
same,Population Mitochondria Different-Phenotype (%),[12],9%
same,Population Mitotic Cells (%),[12],47%
same,Population Normal (%),[12],95%
same,Population Pyknosed Nuclei (%),[12],16%
same,Population Tubulin-Different-Phenotype (%),[12],76%
same,Total Cell Count,[12],134

# Reference: ChEMBL document CHEMBL5058577, “EUbOPEN Chemogenomics Library 2 (Multiplex)” (2022)
